From ChEMBL document CHEMBL4725483, “Simultaneous Inhibition of SIRT2 Deacetylase and Defatty-Acylase Activities via a PROTAC Strategy” (ACS Med Chem Lett, 2020)
Activity calls are given as the source filed them. No cut-off for these calls is given here.

Columns and labels:
[1] = target: T1, NAD-dependent protein deacetylase sirtuin-2 (Homo sapiens, UniProt Q8IXJ6); assay: Inhibition of human SIRT2 deacetylation activity using H3K9Ac as substrate preincubated for 15 mins in presence of NAD+ by HPLC analysis
T1 sequence (Q8IXJ6 whole entry): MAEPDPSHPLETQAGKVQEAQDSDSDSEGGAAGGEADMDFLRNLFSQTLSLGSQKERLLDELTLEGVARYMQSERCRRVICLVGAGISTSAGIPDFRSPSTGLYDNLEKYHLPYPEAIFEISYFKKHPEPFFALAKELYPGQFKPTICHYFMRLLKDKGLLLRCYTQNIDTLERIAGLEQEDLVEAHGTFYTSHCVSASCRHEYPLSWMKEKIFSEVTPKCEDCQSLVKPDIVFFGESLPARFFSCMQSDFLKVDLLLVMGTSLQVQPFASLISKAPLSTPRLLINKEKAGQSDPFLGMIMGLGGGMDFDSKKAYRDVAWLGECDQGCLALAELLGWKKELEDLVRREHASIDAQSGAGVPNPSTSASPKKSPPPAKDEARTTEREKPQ
In short: (§1)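 In vitro sirtuin reaction mixture with compound at a range of concentrations. Compound was preincubated with NAD+ and the enzyme before the substrate peptide was added. IC50 taken from the concentration series.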

[2] = target: T1, NAD-dependent protein deacetylase sirtuin-2; assay: Inhibition of human SIRT2 deacetylation activity using H3K9Ac as substrate in presence of NAD+ by HPLC analysis
[3] = target: NAD-dependent protein deacylase sirtuin-5, mitochondrial (Homo sapiens, UniProt Q9NXA8); assay: Inhibition of human SIRT5 deacetylation activity using H3K9Ac as substrate preincubated for 15 mins in presence of NAD+ followed by substrate addition by HPLC analysis; in short: as §1
Sequence of NAD-dependent protein deacylase sirtuin-5, mitochondrial (Q9NXA8 whole entry): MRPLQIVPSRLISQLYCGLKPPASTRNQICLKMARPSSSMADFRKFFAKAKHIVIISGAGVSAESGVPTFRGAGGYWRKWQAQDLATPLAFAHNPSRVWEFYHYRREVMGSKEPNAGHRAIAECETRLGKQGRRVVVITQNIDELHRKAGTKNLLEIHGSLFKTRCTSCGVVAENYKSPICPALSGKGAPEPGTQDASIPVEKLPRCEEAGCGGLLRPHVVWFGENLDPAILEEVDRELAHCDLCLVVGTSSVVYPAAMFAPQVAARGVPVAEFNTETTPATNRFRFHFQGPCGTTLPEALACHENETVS

[4] = species: Homo sapiens; assay: Selectivity ratio of IC50 for inhibition of human SIRT1 deacetylation activity to IC50 for inhibition of human SIRT2 deacetylation activity
In short: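 Ratio of SIRT1 deacetylase IC50 to SIRT2 deacetylase IC50, both measured with compound, NAD+ and enzyme preincubated before peptide substrate addition.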

[5] = target: T2, Protein cereblon/NAD-dependent protein deacetylase sirtuin-2 (Homo sapiens) (UniProt Q8IXJ6+Q96SW2); assay: Protac activity at CRBN/SIRT2 in human MCF7 cells assessed as SIRT2 degradation at 5 to 10 uM after 48 hrs by immunoblot analysis; assay type: cell-based; settings: dose microM 5-10, time 48.0 hrs
T2 sequence (Q96SW2 whole entry, looked up, one chain of several): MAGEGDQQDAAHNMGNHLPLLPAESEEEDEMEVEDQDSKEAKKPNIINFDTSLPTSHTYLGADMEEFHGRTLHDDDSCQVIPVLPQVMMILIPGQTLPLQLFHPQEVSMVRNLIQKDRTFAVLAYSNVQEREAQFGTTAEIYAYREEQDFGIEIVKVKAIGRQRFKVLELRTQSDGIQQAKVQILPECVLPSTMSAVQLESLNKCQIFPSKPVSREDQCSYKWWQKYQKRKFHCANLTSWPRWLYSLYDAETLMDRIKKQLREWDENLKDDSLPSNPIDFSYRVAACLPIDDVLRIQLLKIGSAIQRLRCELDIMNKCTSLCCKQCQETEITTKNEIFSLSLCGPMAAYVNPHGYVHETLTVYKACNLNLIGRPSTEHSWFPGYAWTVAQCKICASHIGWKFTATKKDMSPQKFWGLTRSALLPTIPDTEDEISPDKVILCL
In short: (§2)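 Cells exposed to compound at the indicated concentrations for 48 h. SIRT1, SIRT2 and SIRT3 levels were read by immunoblot.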

[6] = target: T2, Protein cereblon/NAD-dependent protein deacetylase sirtuin-2 (Homo sapiens); assay: Protac activity at CRBN/SIRT2 in human BT549 cells assessed as SIRT2 degradation at 5 to 10 uM after 48 hrs by immunoblot analysis; assay type: cell-based; settings: BT-549, dose microM 5-10, time 48.0 hrs; in short: as §2
[7] = target: T3, Protein cereblon/NAD-dependent protein deacetylase sirtuin-3, mitochondrial (Homo sapiens) (UniProt Q9NTG7+Q96SW2); assay: Protac activity at CRBN/SIRT3 in human MCF7 cells assessed as SIRT3 degradation at 5 to 10 uM after 48 hrs by immunoblot analysis; assay type: cell-based; settings: dose microM 5-10, time 48.0 hrs
T3 sequence (Q96SW2 whole entry, looked up): as the sequence (Q96SW2 whole entry, looked up, one chain of several) above
T3 sequence (Q9NTG7 whole entry, looked up): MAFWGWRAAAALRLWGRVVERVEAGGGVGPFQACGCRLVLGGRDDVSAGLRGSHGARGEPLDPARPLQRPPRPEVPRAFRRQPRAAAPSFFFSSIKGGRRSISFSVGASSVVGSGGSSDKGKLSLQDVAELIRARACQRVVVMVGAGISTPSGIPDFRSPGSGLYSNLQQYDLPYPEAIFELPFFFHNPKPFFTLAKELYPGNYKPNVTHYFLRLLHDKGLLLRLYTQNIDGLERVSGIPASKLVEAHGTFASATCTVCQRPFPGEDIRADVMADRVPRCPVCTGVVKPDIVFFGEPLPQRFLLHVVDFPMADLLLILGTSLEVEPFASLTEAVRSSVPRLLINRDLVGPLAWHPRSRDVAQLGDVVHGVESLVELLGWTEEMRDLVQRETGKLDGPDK
In short: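 MCF7 or BT-549 cells exposed to inhibitor at the indicated concentrations for 48 h; SIRT1, SIRT2 and SIRT3 levels read by immunoblot.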

[8] = target: T2, Protein cereblon/NAD-dependent protein deacetylase sirtuin-2 (Homo sapiens); assay: Protac activity at CRBN/SIRT2 in human MDA-MB-468 cells assessed as SIRT2 degradation after 48 hrs by immunoblot analysis; assay type: cell-based
In short: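 In MDA-MB-231 and MDA-MB-468 cells, SIRT2 was assessed by immunoblot after compound treatment.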

[9] = target: T2, Protein cereblon/NAD-dependent protein deacetylase sirtuin-2 (Homo sapiens); assay: Protac activity at CRBN/SIRT2 in human MCF7 cells assessed as SIRT2 degradation at 5 uM preincubated with proteasome inhibitior MG132 for 2 hrs followed by compound addition measured after 16 hrs by immunoblot analysis; assay type: cell-based
In short: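 Proteasome dependence: MCF7 cells pretreated 2 h with 5 μM MG132, then cotreated with 5 μM compound plus 5 μM MG132 for 16 h more; SIRT2 detected by immunoblot.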

[10] = target: T2, Protein cereblon/NAD-dependent protein deacetylase sirtuin-2 (Homo sapiens); assay: Protac activity at CRBN/SIRT2 in human MCF7 cells assessed as inhibition of SIRT2 deacetylation by measuring increase in acetylated-alpha tubulin level at 5 uM measured after 12 hrs by DAPI staining based immunofluorescence microscopic analysis; assay type: cell-based
In short: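 MCF7 cells treated for 12 h with 5 or 10 μM, DMSO as control. Acetyl-α-tubulin (K40) was imaged by immunofluorescence, and fluorescence intensity was quantified and normalized to vehicle.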

[11] = target: T2, Protein cereblon/NAD-dependent protein deacetylase sirtuin-2 (Homo sapiens); assay: Protac activity at CRBN/SIRT2 in human HEK293T cells stably expressing flag-tagged K-Ras4a assessed as inhibition of SIRT2 defatty-acylation at 1 uM incubated for 42 hrs followed by Alkyne-14 addition and measured after 6 hrs by immunoprecipitation based assay; assay type: cell-based; settings: HEK-293T
In short: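 HEK 293T cells stably expressing Flag-K-Ras4a-G12V were treated with 1 μM compound for 42 h, then labelled with 50 μM Alk-14 for 6 h more. Flag-K-Ras4a was immunoprecipitated and a fluorescent dye attached by click chemistry. NH2OH was applied to strip cysteine fatty acylation, and lysine fatty acylation was measured by in-gel fluorescence and quantified relative to DMSO.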

[12] = target: T3, Protein cereblon/NAD-dependent protein deacetylase sirtuin-3, mitochondrial (Homo sapiens); assay: Protac activity at CRBN/SIRT3 in human HEK293T cells stably expressing flag-tagged K-Ras4a-G12V assessed as inhibition of SIRT2 defatty-acylation at 1 uM incubated for 48 hrs by immunoblot analysis; assay type: cell-based; settings: HEK-293T
In short: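 HEK 293T cells stably overexpressing Flag-tagged K-Ras4a-G12V (confirmed by pan-Ras blot) were exposed to 1 μM compound for 48 h. SIRT1, SIRT2 and SIRT3 levels were then read by immunoblot.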

[13] = test system: MCF7; assay: Cytotoxicity against human MCF7 cells assessed as reduction in cell viability at 1 uM after 72 hrs; assay type: functional, cell-based
[14] = target: Protein cereblon/NAD-dependent protein deacetylase sirtuin-1 (Homo sapiens) (UniProt Q96EB6+Q96SW2); assay: Protac activity at CRBN/SIRT1 in human HEK293T cells assessed as abundance ratio at 5 uM incubated for 16 hrs by TMT global proteomics assay relative to DMSO; assay type: cell-based; settings: HEK-293T
Sequence of Protein cereblon/NAD-dependent protein deacetylase sirtuin-1 (Homo sapiens) (Q96EB6 whole entry, looked up): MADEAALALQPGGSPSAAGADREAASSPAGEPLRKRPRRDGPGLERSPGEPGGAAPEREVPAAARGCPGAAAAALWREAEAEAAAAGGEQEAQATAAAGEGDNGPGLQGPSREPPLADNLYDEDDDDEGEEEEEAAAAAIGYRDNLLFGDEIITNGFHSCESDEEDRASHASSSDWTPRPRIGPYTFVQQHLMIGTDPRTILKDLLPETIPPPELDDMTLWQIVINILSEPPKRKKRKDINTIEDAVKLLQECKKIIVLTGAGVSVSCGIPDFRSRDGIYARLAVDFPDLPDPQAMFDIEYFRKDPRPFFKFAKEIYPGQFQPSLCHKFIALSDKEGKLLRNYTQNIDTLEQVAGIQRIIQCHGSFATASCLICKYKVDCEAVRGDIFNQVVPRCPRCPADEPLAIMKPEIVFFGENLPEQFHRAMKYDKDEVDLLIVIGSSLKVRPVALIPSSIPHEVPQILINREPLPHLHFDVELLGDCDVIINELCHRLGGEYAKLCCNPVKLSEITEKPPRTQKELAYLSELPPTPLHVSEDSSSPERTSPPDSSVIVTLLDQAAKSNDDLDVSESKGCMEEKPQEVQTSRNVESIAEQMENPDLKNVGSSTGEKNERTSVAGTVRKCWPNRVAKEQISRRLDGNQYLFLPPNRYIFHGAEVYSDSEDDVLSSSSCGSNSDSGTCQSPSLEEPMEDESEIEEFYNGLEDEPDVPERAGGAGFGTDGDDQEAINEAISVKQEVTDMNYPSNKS
Sequence of Protein cereblon/NAD-dependent protein deacetylase sirtuin-1 (Homo sapiens) (Q96SW2 whole entry, looked up): as the sequence (Q96SW2 whole entry, looked up, one chain of several) above
In short: (§3)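 HEK 293T cells given 5 μM compound for 16 h. Global proteomics used Tandem Mass Tag labelling, and each sirtuin's abundance is given as a ratio of treated to DMSO-treated cells.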

[15] = target: T3, Protein cereblon/NAD-dependent protein deacetylase sirtuin-3, mitochondrial (Homo sapiens); assay: Protac activity at CRBN/SIRT3 in human HEK293T cells assessed as abundance ratio at 5 uM incubated for 16 hrs by TMT global proteomics assay relative to DMSO; assay type: cell-based; settings: HEK-293T; in short: as §3
[16] = target: Protein cereblon/NAD-dependent protein deacylase sirtuin-5, mitochondrial (Homo sapiens) (UniProt Q9NXA8+Q96SW2); assay: Protac activity at CRBN/SIRT5 in human HEK293T cells assessed as abundance ratio at 5 uM incubated for 16 hrs by TMT global proteomics assay relative to DMSO; assay type: cell-based; settings: HEK-293T
Sequence of Protein cereblon/NAD-dependent protein deacylase sirtuin-5, mitochondrial (Homo sapiens) (Q96SW2 whole entry, looked up): as the sequence (Q96SW2 whole entry, looked up, one chain of several) above
Sequence of Protein cereblon/NAD-dependent protein deacylase sirtuin-5, mitochondrial (Homo sapiens) (Q9NXA8 whole entry, looked up): as the sequence (Q9NXA8 whole entry) above
In short: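 HEK 293T cells were treated for 16 h. Global proteome was quantified by Tandem Mass Tag labelling. The abundance ratio of each sirtuin was taken against DMSO-treated cells.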

CCCCCCCCCCCCCC(=S)NCCCC[C@H](NC(=O)CCOCCOCCOCCOCCNc1cccc2c1C(=O)N(C1CCC(=O)NC1=O)C2=O)C(=O)Nc1ccccc1 (stereo partly specified)
IC50 [1]: 78 nM | IC50 [2]: 93 nM | IC50 [3]: > 83000 nM | Ratio IC50 [4]: 500 | Activity [5]: Active | Activity [6]: Active | Activity [7]: inactive | Activity [8]: Active | Activity [9]: inactive | Activity [10]: Active | Activity [11]: Active | Activity [12]: inactive | Activity [13]: inactive | Activity [14]: inactive | Activity [15]: inactive | Activity [16]: inactive
